A selection: hits, their analogues and other compounds. The true share with any hit is near 1.8%.
DNMT1 inh: human DNMT1 methyltransferase inhibitors, primary screen, biochemical, molecular beacon, fluorescence, HinP1I cleavage, uHTS; 360,000 compounds, 0.83% hits; DNA (cytosine-5)-methyltransferase 1 (Homo sapiens), P26358; AID 588458, 2011; inhibition (reported as % activation of signal), % at 10 µM; in the data active = inhibition above about 50%
LMPTP block: LMPTP phosphatase inhibitors, primary screen, biochemical, fluorescence intensity, uHTS | Low molecular weight phosphotyrosine protein phosphatase (Homo sapiens), P24666 | recombinant LMPTP-A, OMFP fluorogenic substrate | inhibition, % at 20 µM | 360,000 compounds, 0.22% hits | AID 651560, 2012;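 active = compounds that cut the enzyme signal by at least half of the control window in the single-dose screen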;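 also: plate controls were DMSO wells with enzyme plus substrate for no effect and substrate without enzyme for full effect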
Target sequence (P24666 whole entry, looked up): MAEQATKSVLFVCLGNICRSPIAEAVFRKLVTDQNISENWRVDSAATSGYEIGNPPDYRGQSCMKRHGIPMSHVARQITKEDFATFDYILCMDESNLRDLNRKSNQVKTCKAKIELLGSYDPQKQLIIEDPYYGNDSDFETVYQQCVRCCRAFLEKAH
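Test system: LMPTP-A phosphatase enzyme; input: 0.625 nM LMPTP-A final; reagent: OMFP substrate, 400 µM final; compound dosing: 20 µM single dose, 3% DMSO; incubation: 50 min dark incubation at room temperature; measured by: endpoint fluorescence intensity from OMFP dephosphorylation; measure: % inhibition relative to no-enzyme and uninhibited control wells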
STEP inh: STEP phosphatase inhibitors, primary screen, biochemical, fluorescence intensity, uHTS; Tyrosine-protein phosphatase non-receptor type 5 (Homo sapiens), P54829; recombinant STEP, OMFP fluorogenic substrate; inhibition, % at 20 µM; 360,000 compounds, 0.25% hits; AID 588621, 2011;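 active = inhibition at 20 µM, scaled per plate between control wells, above about 37%, limit read from the data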;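 also: 0% = DMSO with enzyme and substrate and 100% = substrate only without enzyme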
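medium = Bis-Tris buffer pH 6.0, 2.5 mM DTT, 0.005% Tween 20 | test system = STEP (striatal-enriched tyrosine phosphatase) enzyme, cell-free | measure = normalized % inhibition | compound dosing = 20 µM, 1% DMSO | also added = 25 µM OMFP | schedule = reaction 20 min, ambient temperature | measured by = fluorescence read at 480 nm ex / 540 nm em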
SUMO1 PPI mod: modulators of SUMO1 protein-protein interactions, primary screen, biochemical, uHTS. 360,000 compounds, 0.33% hits. inhibition, % at 20 µM. Small ubiquitin-related modifier 1 (Homo sapiens), P63165. SUMO1 binding to a labelled peptide, TR-FRET, 1 h. AID 602429, 2012; in the data active = inhibition above about 37%
Target sequence (P63165 whole entry, looked up): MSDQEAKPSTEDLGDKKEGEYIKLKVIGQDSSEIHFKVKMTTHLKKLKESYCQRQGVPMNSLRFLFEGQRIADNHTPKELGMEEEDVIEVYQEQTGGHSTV
Scp-1 inhibitor: Scp-1 phosphatase inhibitors, primary screen, biochemical, colorimetric, uHTS. Recombinant Scp1, phosphopeptide, malachite green phosphate absorbance. inhibition, % at 20 µM. 340,000 compounds, 0.88% hits;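 active = inhibition above about 50% at 20 µM, limit read from the data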;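 also: plate controls were DMSO wells with enzyme for no effect and wells lacking enzyme for full effect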
Target sequence (Q9GZU7 76-261 limits assumed): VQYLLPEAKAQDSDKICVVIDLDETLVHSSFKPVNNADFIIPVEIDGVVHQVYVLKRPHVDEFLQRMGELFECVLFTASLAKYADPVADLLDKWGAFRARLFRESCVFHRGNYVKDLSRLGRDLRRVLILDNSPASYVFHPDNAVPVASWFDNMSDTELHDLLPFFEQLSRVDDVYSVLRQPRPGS
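System: SCP-1 catalytic domain; Reagent: Phospho 17-mer peptide substrate; Doses: one concentration, 20 µM, with 1.0% DMSO; Incubation: 45 min room-temperature reaction, 5 min colour, 30 min stabiliser; Signal: Phosphate-binding colour reagent, absorbance read at 630 nm.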
* marks the source's active call; other numbers are inactive results.

Screening CC1=CC(C)(C)N(C(=O)CSc2ncn[nH]2)c2ccc(C)cc21 returned DNMT1 inh -1, LMPTP block -1, STEP inh 0, SUMO1 PPI mod 43* and Scp-1 inhibitor -7.
`CC(=O)Nc1ccc(NC(=O)c2cc(-c3cc(C)c(C)cc3O)n[nH]2)cc1` gave DNMT1 inh -3, LMPTP block 1, STEP inh 0, SUMO1 PPI mod 40* and Scp-1 inhibitor -6.
Cn1nnnc1SCC1=C(C(=O)O)N2C(=O)[C@@H](NC(=O)[C@H](O)c3ccccc3)[C@H]2SC1 was read as DNMT1 inh 88*, LMPTP block 1, STEP inh 28, SUMO1 PPI mod 35 and Scp-1 inhibitor 90*.
`Cn1c(C(=O)OC(C(=O)NCC2CCCO2)c2cccnc2)cc2sccc21` (configuration not stated) gave DNMT1 inh 2, LMPTP block 2, STEP inh 0, SUMO1 PPI mod -6 and Scp-1 inhibitor 57*.
For CC(C)CCNC(=O)NC(=O)COC(=O)c1cc(S(=O)(=O)N2CCOCC2)ccc1N1CCCCC1 the results were DNMT1 inh -2, LMPTP block 0, STEP inh 4, SUMO1 PPI mod 45* and Scp-1 inhibitor 14.
Screening Oc1cc(Nc2ccncc2)cc2cccnc12 returned DNMT1 inh -4, LMPTP block 56*, STEP inh 3, SUMO1 PPI mod -32 and Scp-1 inhibitor -14.
Screening Cc1ccc(C)c(N2C(=O)c3ccc(C(=O)Nc4ccccn4)cc3C2=O)c1 returned DNMT1 inh 1, LMPTP block -2, STEP inh -2 and SUMO1 PPI mod -19.
`O=C(O)c1ccc(NC2=C/C(=N/S(=O)(=O)c3ccccc3)c3ccccc3C2=O)cc1` gave DNMT1 inh 70*, LMPTP block 7, STEP inh 3, SUMO1 PPI mod 62* and Scp-1 inhibitor -9.
`COC(=O)[C@]1(C)N[C@H](c2ccc(-c3ccc(Cl)c(Cl)c3)c(OC)c2)[C@@H]2C(=O)N(C)C(=O)[C@@H]21` gave DNMT1 inh -15, LMPTP block 3, STEP inh 2, SUMO1 PPI mod 7 and Scp-1 inhibitor -2.
COc1ccc(Cn2c(=O)[nH]c3cc(C(=O)N4CCN(c5ccc(OC)cc5)CC4)ccc3c2=O)cc1 was read as DNMT1 inh 4, LMPTP block -1, STEP inh -2, SUMO1 PPI mod 6 and Scp-1 inhibitor -5.
Screening N#Cc1c(N2CCN(c3ccc(F)cc3)CC2)nc(N)c2c(N)nc3c(c12)CC(=O)N3C1CC1 returned DNMT1 inh -21, LMPTP block 4, STEP inh 9, SUMO1 PPI mod 18 and Scp-1 inhibitor -2.
For CC(C(=O)N1CCc2ccccc21)N1CCN(S(=O)(=O)c2ccc3c(c2)OCCCO3)CC1 (configuration not stated) the results were DNMT1 inh -7, LMPTP block 1, STEP inh -1, SUMO1 PPI mod 1 and Scp-1 inhibitor -5.
CCOc1ccc(S(=O)(=O)N2CCOCC2)cc1NS(=O)(=O)c1ccc(OC)c([N+](=O)[O-])c1 was read as DNMT1 inh 0, LMPTP block 0, STEP inh 0, SUMO1 PPI mod -11 and Scp-1 inhibitor 0.
Screening Cc1ccc(-c2nc(NCc3cccnc3)c3ccccc3n2)cc1 returned DNMT1 inh -10, LMPTP block 63*, STEP inh -4, SUMO1 PPI mod 8 and Scp-1 inhibitor -30.
Cc1ccccc1OCC(=O)Nc1ccc(N2CCOCC2)cc1N1CCOCC1 was read as DNMT1 inh -6, LMPTP block 0, STEP inh 2, SUMO1 PPI mod 2 and Scp-1 inhibitor -5.
Screening COc1ccc(C(=O)Nc2ccc(NC(=O)c3cccs3)cn2)cc1 returned DNMT1 inh 9, LMPTP block 1, STEP inh 1, SUMO1 PPI mod 46* and Scp-1 inhibitor -1.
Screening O=c1c2ccccc2[nH]c2ccc(O)cc12 returned DNMT1 inh 33, LMPTP block 7, STEP inh 8, SUMO1 PPI mod 5 and Scp-1 inhibitor 61*.
Screening Cc1ccc(-c2nc3ccccc3o2)cc1NC(=S)NC(=O)c1cc2ccccc2o1 returned DNMT1 inh 49, LMPTP block 0, STEP inh 1, SUMO1 PPI mod -2 and Scp-1 inhibitor -7.
For O=C(OCC(=O)N1CCCC1)c1cccc(Br)c1 the results were DNMT1 inh 3, LMPTP block -2, STEP inh -2, SUMO1 PPI mod 67* and Scp-1 inhibitor 2.
For O=C(N/N=C\C=C\c1ccc([N+](=O)[O-])o1)c1cccs1 the results were DNMT1 inh 81*, LMPTP block 6, STEP inh 12, SUMO1 PPI mod 9 and Scp-1 inhibitor 57*.
Screening O=C(O)Cn1cnc2c(=S)nc[nH]c21 returned DNMT1 inh 1, LMPTP block 0, STEP inh -2, SUMO1 PPI mod 3 and Scp-1 inhibitor -3.
Screening Cc1ccc(C2=C(O)C(=O)C(c3ccc(C)cc3)=C(O)C2=O)cc1 returned DNMT1 inh 2, LMPTP block 11, STEP inh 6, SUMO1 PPI mod 1 and Scp-1 inhibitor -3.
For COc1ccc(CNC(=O)COC(=O)CCn2c(C)csc2=O)cc1OC the results were DNMT1 inh -3, LMPTP block 0, STEP inh 2, SUMO1 PPI mod -1 and Scp-1 inhibitor -5.
For Cc1ccccc1CN1C(=O)C(C)S/C1=N/N=C/c1ccco1 (configuration not stated) the results were DNMT1 inh -3, LMPTP block 2, STEP inh 2, SUMO1 PPI mod 28 and Scp-1 inhibitor -11.
`Cc1cccc(N2C(=O)CC(Sc3nc(-c4ccccc4)c4cc(Cl)ccc4n3)C2=O)c1` (configuration not stated) gave DNMT1 inh -5, LMPTP block 1, STEP inh -1, SUMO1 PPI mod 44* and Scp-1 inhibitor -7.
Screening C/C(=N/NC(=O)CNC(=O)COc1ccccc1)c1ccc(Cl)cc1 returned DNMT1 inh 6, LMPTP block -2, STEP inh 1, SUMO1 PPI mod -4 and Scp-1 inhibitor -5.
`CC(=O)c1cccc(-c2ccc3c(=O)[nH]c(Nc4ccccc4)cc3c2)c1` gave DNMT1 inh 105*, LMPTP block 19, STEP inh 20, SUMO1 PPI mod 34 and Scp-1 inhibitor 7.
O=C1CSC(c2cn(-c3ccccc3)nc2-c2cc3ccccc3oc2=O)N1Cc1ccccc1 (configuration not stated) was read as DNMT1 inh -7, LMPTP block 3, STEP inh 6, SUMO1 PPI mod 55* and Scp-1 inhibitor -18.

From PubChem BioAssay
